Key:
Assay type in all cases: functional
Malme-3M = experiment: Growth inhibition of human MALME-3M cells at 10 uM relative to control; settings: values are per cent of control
Procedure, shortened: (§1)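 Single-dose preliminary screen in the NCI human cancer cell line panel, run by the NIH. Percent inhibition of cell line growth was calculated by comparison with untreated samples.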

SK-MEL-2 = experiment: Growth inhibition of human SK-MEL-2 cells at 10 uM relative to control; settings: values are per cent of control; procedure, shortened: as §1
SK-MEL-28 = experiment: Growth inhibition of human SK-MEL-28 cells at 10 uM relative to control; settings: values are per cent of control; procedure, shortened: as §1
SK-MEL-5 = experiment: Growth inhibition of human SK-MEL-5 cells at 10 uM relative to control; settings: values are per cent of control; procedure, shortened: as §1
UACC-257 = experiment: Growth inhibition of human UACC257 cells at 10 uM relative to control; settings: values are per cent of control
Procedure, shortened: (§2)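 Single-dose NCI human tumour cell line screen, run by the NIH. Percent inhibition of cell line growth was calculated by comparison with untreated samples.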

UACC-62 = experiment: Growth inhibition of human UACC62 cells at 10 uM relative to control; settings: values are per cent of control; procedure, shortened: as §2
DU-145 = experiment: Growth inhibition of human DU145 cells at 10 uM relative to control; settings: values are per cent of control; procedure, shortened: as §1
PC-3 = experiment: Growth inhibition of human PC3 cells at 10 uM relative to control; settings: values are per cent of control; procedure, shortened: as §1
SF-268 = experiment: Growth inhibition of human SF268 cells at 10 uM relative to control; settings: values are per cent of control; procedure, shortened: as §1
SF-295 = experiment: Growth inhibition of human SF295 cells at 10 uM relative to control; settings: values are per cent of control; procedure, shortened: as §1
SF-539 = experiment: Growth inhibition of human SF539 cells at 10 uM relative to control; settings: values are per cent of control; procedure, shortened: as §1
SNB-19 = experiment: Growth inhibition of human SNB19 cells at 10 uM relative to control; settings: values are per cent of control; procedure, shortened: as §1
SNB-75 = experiment: Growth inhibition of human SNB75 cells at 10 uM relative to control; settings: values are per cent of control; procedure, shortened: as §2
U-251 = experiment: Growth inhibition of human U251 cells at 10 uM relative to control; settings: values are per cent of control; procedure, shortened: as §2
cells [1] = settings: Homo sapiens, Cancer cell lines
cells [2] = settings: Homo sapiens, Cancer cell lines; remark: listed apart in the source
Leukemia cell = experiment: cells; settings: Homo sapiens
cells [3] = settings: Homo sapiens, Cancer cell lines; remark: listed apart in the source
Melanoma cell = experiment: cells; settings: Homo sapiens
cells [4] = settings: Homo sapiens, Cancer cell lines; remark: listed apart in the source
cells [5] = settings: Homo sapiens, Cancer cell lines; remark: listed apart in the source
A549 = experiment: Growth inhibition of human A549 cells at 10 uM relative to control; settings: values are per cent of control; procedure, shortened: as §1
EKVX = experiment: Growth inhibition of human EKVX cells at 10 uM relative to control; settings: values are per cent of control; procedure, shortened: as §1
HOP-62 = experiment: Growth inhibition of human HOP62 cells at 10 uM relative to control; settings: values are per cent of control; procedure, shortened: as §1
HOP-92 = experiment: Growth inhibition of human HOP92 cells at 10 uM relative to control; settings: values are per cent of control; procedure, shortened: as §1
NCI-H226 = experiment: Growth inhibition of human NCI-H226 cells at 10 uM relative to control; settings: values are per cent of control; procedure, shortened: as §1
NCI-H23 = experiment: Growth inhibition of human NCI-H23 cells at 10 uM relative to control; settings: values are per cent of control; procedure, shortened: as §1
NCI-H322M = experiment: Growth inhibition of human NCI-H322M cells at 10 uM relative to control; settings: values are per cent of control; procedure, shortened: as §1
NCI-H460 = experiment: Growth inhibition of human NCI-H460 cells at 10 uM relative to control; settings: values are per cent of control; procedure, shortened: as §1
NCI-H522 = experiment: Growth inhibition of human NCI-H522 cells at 10 uM relative to control; settings: values are per cent of control; procedure, shortened: as §1
COLO 205 = experiment: Growth inhibition of human COLO205 cells at 10 uM relative to control; settings: values are per cent of control; procedure, shortened: as §1
HCC 2998 = experiment: Growth inhibition of human HCC2998 cells at 10 uM relative to control; settings: values are per cent of control; procedure, shortened: as §1

O=C(/C=C/c1cn(CCc2ccccc2)nn1)NO
growth, % of control at 10 µM (Malme-3M): 15.9%
growth, % of control at 10 µM (SK-MEL-2): 45.8%
growth, % of control at 10 µM (SK-MEL-28): 42.6%
growth, % of control at 10 µM (SK-MEL-5): 35.5%
growth, % of control at 10 µM (UACC-257): 19.5%
growth, % of control at 10 µM (UACC-62): 18.1%
growth, % of control at 10 µM (DU-145): 35.5%
growth, % of control at 10 µM (PC-3): 37.2%
growth, % of control at 10 µM (SF-268): 57.2%
growth, % of control at 10 µM (SF-295): 51.8%
growth, % of control at 10 µM (SF-539): 72.8%
growth, % of control at 10 µM (SNB-19): 90%
growth, % of control at 10 µM (SNB-75): 35.1%
growth, % of control at 10 µM (U-251): 40.7%
growth percent at 10 µM (cells [1]): 40%
inhibition at 10 µM (cells [2]): 48%
inhibition at 10 µM (Leukemia cell): 7%
growth percent at 10 µM (cells [3]): 46%
inhibition at 10 µM (Melanoma cell): 33%
inhibition at 10 µM (cells [4]): 58%
inhibition at 10 µM (cells [5]): 45%
growth, % of control at 10 µM (A549): 54.2%
growth, % of control at 10 µM (EKVX): 44.6%
growth, % of control at 10 µM (HOP-62): 13.3%
growth, % of control at 10 µM (HOP-92): -9.64%
growth, % of control at 10 µM (NCI-H226): 76.5%
growth, % of control at 10 µM (NCI-H23): 68.4%
growth, % of control at 10 µM (NCI-H322M): 66%
growth, % of control at 10 µM (NCI-H460): 62.5%
growth, % of control at 10 µM (NCI-H522): 27.7%
growth, % of control at 10 µM (COLO 205): 53.9%
growth, % of control at 10 µM (HCC 2998): 69.2%

From ChEMBL document CHEMBL1140227, “Histone deacetylase inhibitors through click chemistry” (J Med Chem, 2008)
